According to ChEMBL document CHEMBL1122520, “Potential antitumor agents. 43. Synthesis and biological activity of dibasic 9-aminoacridine-4-carboxamides, a new class of antitumor agent” (J Med Chem, 1984):

What was measured:
L1210 = assay: Concentration required for 50% reduction of counted L1210 cells upon exposure for a period of 70h; assay type: functional; conditions: Mus musculus, L1210, 70 h; read-out: ID50 (the source's name)
In short: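 L1210 leukemia cells cultured with drug for 70 h, then counted. ID50 taken as the nanomolar concentration reducing cell count to 50% of untreated controls.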

[1] = Logarithmic association constant determined by ethidium displacement from DNA co-polymers (adenine & thymine)
In short: (§1)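 Binding constants derived from ethidium displacement from synthetic DNA copolymers, assuming competitive binding.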

[2] = Logarithmic association constant determined by ethidium displacement from DNA co-polymers (G + C); in short: as §1
Mus musculus [3] = organism: Mus musculus; assay: Percentage increase in lifespan of treated animals over that of animals injected with tumor (10e6 P388 leukemia cells), at the optimal dose of 250 mg/(kg day); g=No activity (ILS < 20%)
HCT-8 = assay: Concentration required for 50% reduction of counted HCT-8 cells upon exposure for a period of 70h; assay type: functional; conditions: Homo sapiens, HCT-8, 70 h; read-out: ID50 (the source's name)
In short: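 HCT-8 human colon adenocarcinoma cells grown in Alpha MEM with glutamine for 2 days before drug addition. Drug exposure for 70 h per table footnote, with 4-day incubation stated in methods. Trypsinized cells counted electronically. ID50 = nM concentration reducing counted cells to 50% of controls.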

[4] = pKa value for the side-chain cationic center; assay type: physicochemical
[5] = Lipophilicity (Rm) (RP-TLC); assay type: physicochemical
Mus musculus [6] = organism: Mus musculus; assay: Percentage increase in lifespan of treated animals over that of animals injected with tumor (10e6 P388 leukemia cells), at the optimal dose of 30 mg/(kg day); g=No activity (ILS < 20%); assay type: functional, organism-based
Mus musculus [7] = organism: Mus musculus; assay: Percentage increase in lifespan of treated animals over that of animals injected with tumor (10e6 P388 leukemia cells), at the optimal dose of 8.9 mg/(kg day); g=No activity (ILS < 20%); assay type: functional, organism-based
Mus musculus [8] = organism: Mus musculus; assay: Percentage increase in lifespan of treated animals over that of animals injected with tumor (10e6 P388 leukemia cells), at the optimal dose of 13.3 mg/(kg day); assay type: functional
Mus musculus [9] = organism: Mus musculus; assay: Percentage increase in lifespan of treated animals over that of animals injected with tumor (10e6 P388 leukemia cells), at the optimal dose of 40 mg/(kg day); g=No activity (ILS < 20%); assay type: functional, organism-based
Mus musculus [10] = organism: Mus musculus; assay: Number of mice survived indefinitely out a group of 6; assay type: functional
Mus musculus [11] = organism: Mus musculus; assay: Percentage increase in lifespan of treated animals over that of animals injected with tumor (10e6 P388 leukemia cells), at the optimal dose of 2.6 mg/(kg day); assay type: functional
Mus musculus [12] = organism: Mus musculus; assay: Percentage increase in lifespan of treated animals over that of animals injected with tumor (10e6 P388 leukemia cells), at the optimal dose of 20 mg/(kg day); assay type: functional
Mus musculus [13] = organism: Mus musculus; assay: Percentage increase in lifespan of treated animals over that of animals injected with tumor (10e6 P388 leukemia cells), at the optimal dose of 30 mg/(kg day); assay type: functional
Mus musculus [14] = assay: Percentage increase in lifespan of treated animals over that of animals injected with tumor (10e6 P388 leukemia cells), at the optimal dose of 50 mg/kg day); g=No activity (ILS < 20%); assay type: functional, organism-based; set-up: dose 50 mg/kg
Mus musculus [15] = organism: Mus musculus; assay: Percentage increase in lifespan of treated animals over that of animals injected with tumor (10e6 P388 leukemia cells), at the optimal dose of 5.9 mg/(kg day); assay type: functional
Mus musculus [16] = organism: Mus musculus; assay: Percentage increase in lifespan of treated animals over that of animals injected with tumor (10e6 P388 leukemia cells), at the optimal dose of 8.9 mg/(kg day); assay type: functional

Compound	IC50 (L1210)	Log K [1]	Log K [2]	IC50 (HCT-8)	Rm [5]	other results
CN(C)CCNC(=O)c1ccc2nc3ccccc3c(N)c2c1	> 2000 nM	7.08	7.55	> 5000 nM	-1	ILS (Mus musculus [3]): No activity (ILS <20%); pKa [4]: 8.6
Nc1c2ccccc2nc2c(C(=O)NCCN3CCOCC3)cccc12	1020 nM	7.29	7.58	2000 nM	-1	ILS (Mus musculus [6]): No activity (ILS <20%); pKa [4]: 6.7
CCCCCNc1c2ccccc2nc2c(C(=O)NCCN(C)C)cccc12	43 nM	6.91	7.58	160 nM	-0.23	ILS (Mus musculus [8]): 64%
Nc1c2ccccc2nc2c(C(=O)NCCc3ccccn3)cccc12	1900 nM	6.94	7.03	3200 nM	-0.57	ILS (Mus musculus [9]): No activity (ILS <20%); pKa [4]: 5.9
CN(C)CCNC(=O)c1cccc2c(N)c3ccccc3nc12	–	–	–	55 nM	-1.11	Survivors (Mus musculus [10]): 1
Nc1c2ccccc2nc2c(C(=O)NCCN3CCCCC3)cccc12	102 nM	7.12	7.1	380 nM	-0.7	ILS (Mus musculus [11]): 33%; pKa [4]: 8.9
COCCNc1c2ccccc2nc2c(C(=O)NCCN(C)C)cccc12	85 nM	6.73	7.35	400 nM	-0.76	ILS (Mus musculus [8]): 47%
CCCNc1c2ccccc2nc2c(C(=O)NCCN(C)C)cccc12	46 nM	7.23	7.79	203 nM	-0.57	ILS (Mus musculus [8]): 64%
NCCNC(=O)c1cccc2c(N)c3ccccc3nc12	414 nM	7.36	7.67	1500 nM	-1.18	ILS (Mus musculus [12]): 71%; pKa [4]: 9.1
CCCCCCNc1c2ccccc2nc2c(C(=O)NCCN(C)C)cccc12	65 nM	7	7.79	210 nM	-0.04	ILS (Mus musculus [13]): 88%
CN1CCN(C(=O)c2cccc3c(N)c4ccccc4nc23)CC1	> 2000 nM	6.58	6.45	> 1500 nM	-1.29	–
CN(C)CCNC(=O)c1ccc2c(N)c3ccccc3nc2c1	> 2000 nM	7.18	7.66	> 5000 nM	-1.06	–
Nc1c2ccccc2nc2c(C(=O)NCCNCCO)cccc12	77 nM	7.34	7.73	1600 nM	-1.06	ILS (Mus musculus [12]): 73%; pKa [4]: 8.5
CCN(CC)CCNC(=O)c1cccc2c(N)c3ccccc3nc12	5.5 nM	7.26	7.59	83 nM	-0.67	pKa [4]: 9.2; ILS (Mus musculus [15]): 70%
CCCCNc1c2ccccc2nc2c(C(=O)NCCN(C)C)cccc12	41 nM	7.1	7.69	150 nM	-0.34	ILS (Mus musculus [12]): 70%
CCNc1c2ccccc2nc2c(C(=O)NCCN(C)C)cccc12	94 nM	7.14	7.69	188 nM	-0.88	ILS (Mus musculus [16]): 30%

Second part, led by results:

IC50 (L1210)	Log K [1]	Log K [2]	IC50 (HCT-8)	Rm [5]	Compound	other results
460 nM	7.83	8.2	1300 nM	-1.72	CN(C)CCNC(=O)c1cccc2c(NCCN(C)C)c3ccccc3nc12	ILS (Mus musculus [7]): No activity (ILS <20%)
1540 nM	7.41	7.4	1750 nM	-0.58	CN(C)CCCCCCNC(=O)c1cccc2c(N)c3ccccc3nc12	–
1180 nM	7.43	7.3	2000 nM	-0.44	CN(C)CCCCCCCNC(=O)c1cccc2c(N)c3ccccc3nc12	–
15 nM	7.17	7.65	125 nM	-1.11	CNc1c2ccccc2nc2c(C(=O)NCCN(C)C)cccc12	–
1370 nM	7.45	7.45	1800 nM	-0.73	CN(C)CCCCCNC(=O)c1cccc2c(N)c3ccccc3nc12	–
430 nM	7.49	7.43	1000 nM	-0.89	CN(C)CCCCNC(=O)c1cccc2c(N)c3ccccc3nc12	–
484 nM	6.82	7.61	540 nM	-1.19	CN(C)CCNC(=O)c1cccc2c(NCCO)c3ccccc3nc12	ILS (Mus musculus [7]): No activity (ILS <20%)
157 nM	7.51	7.6	520 nM	-0.93	CN(C)CCCNC(=O)c1cccc2c(N)c3ccccc3nc12	ILS (Mus musculus [14]): No activity (ILS <20%)
